The text below walks through data of ChEMBL document CHEMBL3797186, “Single Residue Substitutions That Confer Voltage-Gated Sodium Ion Channel Subtype Selectivity in the NaV1.7 Inhibitory Peptide GpTx-1” (J Med Chem, 2016).

Positions of bridges follow the written chain, without caps; N, C: chain ends. Non-standard residues stand in square brackets, D forms with d. Residues, ends and D or L forms follow the SMILES beside them. 1Nal = N[C@@H](Cc1cccc2ccccc12)C(=O)O; Lys(Me2) = CN(C)CCCC[C@H](N)C(=O)O

Format in all cases: cell-based
Assay [1] concerns the target T1, Sodium channel protein type 5 subunit alpha (Homo sapiens, UniProt Q14524). Briefly: Inhibition of human Nav1.5 expressed in HEK293 cells assessed as inward peak current by ion-works quattro patch clamp electrophysiology method. The essentials:
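Stable HEK293 line expressing human NaV1.5, recorded by population patch clamp on the IonWorks Quattro.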
(In patch-clamp work, channel activity is measured electrically.)

For assay [2], the target named is T1, Sodium channel protein type 5 subunit alpha. As to the kind of experiment: Inhibition of human Nav1.5 expressed in HEK293 cells by whole cell patch clamp electrophysiology method. The essentials: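 Stable HEK293 line expressing human NaV1.5, recorded on the PatchXpress 7000A. Percent inhibition versus concentration was pooled from at least 10 cells, with two to three points per concentration. The pooled set was fitted with a four-parameter Hill equation to give a single IC50 curve.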

The target in assay [3] is Sodium channel protein type 9 subunit alpha (Homo sapiens, UniProt Q15858). As to the kind of experiment: Inhibition of human Nav1.7 expressed in HEK293 cells assessed as inward peak current by ion-works quattro patch clamp electrophysiology method.
Chain of Sodium channel protein type 9 subunit alpha (Q15858 whole entry): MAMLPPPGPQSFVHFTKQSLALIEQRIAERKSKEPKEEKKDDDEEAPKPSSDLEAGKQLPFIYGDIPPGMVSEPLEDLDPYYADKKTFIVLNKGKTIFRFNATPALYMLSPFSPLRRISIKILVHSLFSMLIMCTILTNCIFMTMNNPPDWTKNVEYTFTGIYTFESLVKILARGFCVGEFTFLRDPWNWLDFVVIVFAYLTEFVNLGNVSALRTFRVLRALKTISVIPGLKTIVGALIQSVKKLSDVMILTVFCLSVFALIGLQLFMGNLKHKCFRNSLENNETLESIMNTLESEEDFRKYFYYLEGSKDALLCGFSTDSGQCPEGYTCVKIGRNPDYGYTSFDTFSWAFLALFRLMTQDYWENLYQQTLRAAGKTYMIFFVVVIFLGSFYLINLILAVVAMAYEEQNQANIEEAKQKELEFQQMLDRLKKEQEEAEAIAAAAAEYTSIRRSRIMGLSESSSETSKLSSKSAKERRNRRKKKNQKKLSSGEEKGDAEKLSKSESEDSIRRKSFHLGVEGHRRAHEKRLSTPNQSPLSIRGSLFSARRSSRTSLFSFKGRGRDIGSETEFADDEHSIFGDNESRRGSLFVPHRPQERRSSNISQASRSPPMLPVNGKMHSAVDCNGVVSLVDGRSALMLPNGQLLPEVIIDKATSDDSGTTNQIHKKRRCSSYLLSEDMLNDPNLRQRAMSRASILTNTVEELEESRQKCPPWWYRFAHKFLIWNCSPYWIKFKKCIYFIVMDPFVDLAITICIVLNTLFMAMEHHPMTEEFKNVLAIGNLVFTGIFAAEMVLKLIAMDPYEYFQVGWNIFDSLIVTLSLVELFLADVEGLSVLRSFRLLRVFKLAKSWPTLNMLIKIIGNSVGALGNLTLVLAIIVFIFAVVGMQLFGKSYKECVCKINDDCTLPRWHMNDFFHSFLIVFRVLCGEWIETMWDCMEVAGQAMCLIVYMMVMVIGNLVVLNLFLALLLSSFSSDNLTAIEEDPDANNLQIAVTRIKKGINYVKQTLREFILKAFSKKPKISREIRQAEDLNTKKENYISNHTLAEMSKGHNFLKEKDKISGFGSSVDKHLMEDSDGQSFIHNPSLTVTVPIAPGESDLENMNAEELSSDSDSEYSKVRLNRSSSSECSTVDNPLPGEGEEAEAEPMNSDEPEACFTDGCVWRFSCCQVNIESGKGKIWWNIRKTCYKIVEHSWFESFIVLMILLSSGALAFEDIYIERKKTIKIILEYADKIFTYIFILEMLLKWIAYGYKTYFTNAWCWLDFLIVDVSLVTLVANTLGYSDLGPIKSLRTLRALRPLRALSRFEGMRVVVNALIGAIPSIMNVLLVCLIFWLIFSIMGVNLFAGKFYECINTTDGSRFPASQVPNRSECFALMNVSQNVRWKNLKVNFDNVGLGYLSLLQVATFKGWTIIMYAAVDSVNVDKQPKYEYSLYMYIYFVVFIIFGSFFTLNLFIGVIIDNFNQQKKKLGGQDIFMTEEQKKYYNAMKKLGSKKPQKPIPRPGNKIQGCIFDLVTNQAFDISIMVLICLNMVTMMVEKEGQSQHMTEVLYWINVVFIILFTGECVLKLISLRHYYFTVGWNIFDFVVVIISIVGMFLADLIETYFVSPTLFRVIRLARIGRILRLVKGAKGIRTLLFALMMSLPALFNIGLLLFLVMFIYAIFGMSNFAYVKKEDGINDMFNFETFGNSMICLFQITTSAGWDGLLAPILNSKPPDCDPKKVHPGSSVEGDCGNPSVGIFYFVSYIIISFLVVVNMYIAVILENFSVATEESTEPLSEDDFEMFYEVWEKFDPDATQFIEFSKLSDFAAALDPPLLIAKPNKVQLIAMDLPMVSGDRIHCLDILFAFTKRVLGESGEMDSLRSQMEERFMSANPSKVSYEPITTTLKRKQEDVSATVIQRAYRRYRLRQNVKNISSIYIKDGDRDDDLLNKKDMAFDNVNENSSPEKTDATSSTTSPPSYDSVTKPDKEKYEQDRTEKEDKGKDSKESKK

T1 sequence (Q14524 whole entry): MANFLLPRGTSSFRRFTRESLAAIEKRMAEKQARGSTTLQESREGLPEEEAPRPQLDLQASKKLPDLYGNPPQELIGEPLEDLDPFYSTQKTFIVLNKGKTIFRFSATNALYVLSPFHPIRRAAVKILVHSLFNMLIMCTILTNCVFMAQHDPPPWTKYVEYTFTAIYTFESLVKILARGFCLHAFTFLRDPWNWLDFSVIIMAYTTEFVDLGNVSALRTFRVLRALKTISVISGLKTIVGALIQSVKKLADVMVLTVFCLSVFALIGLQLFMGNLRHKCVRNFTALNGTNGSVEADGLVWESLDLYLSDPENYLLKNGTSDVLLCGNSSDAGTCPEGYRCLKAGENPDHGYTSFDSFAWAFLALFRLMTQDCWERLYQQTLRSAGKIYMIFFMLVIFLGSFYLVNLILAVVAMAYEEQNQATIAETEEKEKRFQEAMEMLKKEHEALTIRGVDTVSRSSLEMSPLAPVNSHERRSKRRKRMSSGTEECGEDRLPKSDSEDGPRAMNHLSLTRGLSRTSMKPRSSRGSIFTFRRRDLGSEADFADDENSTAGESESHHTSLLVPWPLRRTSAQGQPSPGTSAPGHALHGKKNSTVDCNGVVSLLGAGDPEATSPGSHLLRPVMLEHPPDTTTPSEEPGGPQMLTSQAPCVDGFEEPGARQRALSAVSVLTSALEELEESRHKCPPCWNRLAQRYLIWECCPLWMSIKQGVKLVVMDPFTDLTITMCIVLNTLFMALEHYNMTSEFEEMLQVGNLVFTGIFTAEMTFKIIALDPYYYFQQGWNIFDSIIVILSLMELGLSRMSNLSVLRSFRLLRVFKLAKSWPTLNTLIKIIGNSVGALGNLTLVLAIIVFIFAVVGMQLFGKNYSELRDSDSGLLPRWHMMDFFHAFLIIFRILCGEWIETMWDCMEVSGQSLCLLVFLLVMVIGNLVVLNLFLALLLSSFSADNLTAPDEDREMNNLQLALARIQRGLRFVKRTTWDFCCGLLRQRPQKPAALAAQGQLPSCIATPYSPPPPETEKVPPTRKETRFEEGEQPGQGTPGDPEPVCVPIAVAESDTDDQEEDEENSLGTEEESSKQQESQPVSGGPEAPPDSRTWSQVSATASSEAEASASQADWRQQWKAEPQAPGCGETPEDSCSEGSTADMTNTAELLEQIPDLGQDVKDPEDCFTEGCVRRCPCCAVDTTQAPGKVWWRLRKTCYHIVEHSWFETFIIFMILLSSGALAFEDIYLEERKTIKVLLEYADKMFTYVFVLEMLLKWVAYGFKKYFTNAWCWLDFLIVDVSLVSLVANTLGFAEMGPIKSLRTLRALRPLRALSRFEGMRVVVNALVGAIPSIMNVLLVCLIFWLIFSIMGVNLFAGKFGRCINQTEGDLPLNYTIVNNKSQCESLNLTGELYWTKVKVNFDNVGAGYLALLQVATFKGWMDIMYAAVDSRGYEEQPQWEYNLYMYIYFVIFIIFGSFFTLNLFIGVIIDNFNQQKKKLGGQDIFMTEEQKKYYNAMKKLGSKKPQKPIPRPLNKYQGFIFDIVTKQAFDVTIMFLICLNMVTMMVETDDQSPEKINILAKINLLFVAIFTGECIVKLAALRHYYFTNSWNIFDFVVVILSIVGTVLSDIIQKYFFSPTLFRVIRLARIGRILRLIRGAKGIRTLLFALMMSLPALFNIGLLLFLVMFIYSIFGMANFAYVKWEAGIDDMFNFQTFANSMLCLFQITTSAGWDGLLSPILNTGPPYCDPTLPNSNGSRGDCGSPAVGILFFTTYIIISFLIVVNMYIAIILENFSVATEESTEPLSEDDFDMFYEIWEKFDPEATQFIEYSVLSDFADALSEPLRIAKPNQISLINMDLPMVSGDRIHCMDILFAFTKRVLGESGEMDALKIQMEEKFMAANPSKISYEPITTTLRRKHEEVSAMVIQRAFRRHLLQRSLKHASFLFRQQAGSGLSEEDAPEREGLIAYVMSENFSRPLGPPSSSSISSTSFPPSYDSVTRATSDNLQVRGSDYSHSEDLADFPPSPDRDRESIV

With `CC[C@H](C)[C@@H]1NC(=O)[C@@H]2CSSC[C@@H]3NC(=O)[C@H](C(C)C)NC(=O)[C@H](CC(C)C)NC(=O)[C@H](CC(N)=O)NC(=O)[C@@H]4CCCN4C(=O)[C@H](CCCNC(=N)N)NC(=O)[C@H](CSSC[C@H](NC(=O)[C@H](CC(=O)O)NC(C)=O)C(=O)N[C@@H](CC(C)C)C(=O)NCC(=O)N[C@@H](Cc4ccccc4)C(=O)N[C@@H](CCSC)C(=O)N[C@@H](CCCNC(=N)N)C(=O)N[C@@H](CCCCN)C(=O)N2)NC(=O)[C@H](CSSC[C@@H](C(=O)N[C@@H](CCCCN)C(=O)N[C@@H](Cc2ccc(O)cc2)C(=O)N[C@H](C(=O)N[C@@H](Cc2ccccc2)C(N)=O)C(C)C)NC(=O)[C@H](Cc2c[nH]c4ccccc24)NC(=O)[C@H](CCCCN)NC(=O)[C@H](Cc2cnc[nH]2)NC(=O)[C@H]([C@@H](C)O)NC(=O)[C@H](CCCNC(=N)N)NC(=O)[C@H](CO)NC3=O)NC(=O)[C@H](CCCCN)NC(=O)[C@H](CC(=O)O)NC(=O)[C@H](CC(N)=O)NC(=O)[C@H](CC(=O)O)NC(=O)[C@@H]2CCCN2C1=O`, the results for the IC50 in assay [1] and in assay [2] were over 5 µM and over 10 µM, respectively.
Take `CC[C@H](C)[C@@H]1NC(=O)[C@@H]2CSSC[C@@H]3NC(=O)[C@H](C(C)C)NC(=O)[C@H](CC(C)C)NC(=O)[C@H](CC(N)=O)NC(=O)[C@@H]4CCCN4C(=O)[C@H](CCCN/C(=N/C)NC)NC(=O)[C@H](CSSC[C@H](NC(=O)[C@@H](N)CC(=O)O)C(=O)N[C@@H](CC(C)C)C(=O)NCC(=O)N[C@@H](Cc4ccccc4)C(=O)N[C@@H](CCSC)C(=O)N[C@@H](CCCNC(=N)N)C(=O)N[C@@H](CCCCN)C(=O)N2)NC(=O)[C@H](CSSC[C@@H](C(=O)N[C@@H](CCCCN)C(=O)N[C@@H](Cc2ccc(O)cc2)C(=O)N[C@H](C(=O)N[C@@H](Cc2ccccc2)C(N)=O)C(C)C)NC(=O)[C@H](Cc2c[nH]c4ccccc24)NC(=O)[C@H](CCCCN)NC(=O)[C@H](Cc2cnc[nH]2)NC(=O)[C@H]([C@@H](C)O)NC(=O)[C@H](CCCNC(=N)N)NC(=O)[C@H](CO)NC3=O)NC(=O)[C@H](CCCCN)NC(=O)[C@H](CC(=O)O)NC(=O)[C@H](CC(N)=O)NC(=O)[C@H](CC(=O)O)NC(=O)[C@@H]2CCCN2C1=O`: the IC50 in assay [1] is over 5 µM; in assay [2] it was over 10 µM.
Take `CC[C@H](C)[C@@H]1NC(=O)[C@@H]2CSSC[C@@H]3NC(=O)[C@H](C(C)C)NC(=O)[C@H](CC(C)C)NC(=O)[C@H](CC(N)=O)NC(=O)[C@@H]4CCCN4C(=O)[C@H](CCCNC(=N)N)NC(=O)[C@H](CSSC[C@H](NC(=O)[C@@H](N)CC(=O)O)C(=O)N[C@@H](CC(C)C)C(=O)NCC(=O)N[C@@H](Cc4ccccc4)C(=O)N[C@@H](CCSC)C(=O)N[C@@H](CCCNC(=N)N)C(=O)N[C@@H](CCCCN)C(=O)N2)NC(=O)[C@H](CSSC[C@@H](C(=O)N[C@@H](CCCCN)C(=O)N[C@@H](Cc2cccc4ccccc24)C(=O)N[C@H](C(=O)N[C@@H](Cc2ccccc2)C(N)=O)C(C)C)NC(=O)[C@H](Cc2c[nH]c4ccccc24)NC(=O)[C@H](CCCCN)NC(=O)[C@H](Cc2cnc[nH]2)NC(=O)[C@H]([C@@H](C)O)NC(=O)[C@H](CCCNC(=N)N)NC(=O)[C@H](CO)NC3=O)NC(=O)[C@H](CCCCN)NC(=O)[C@H](CC(=O)O)NC(=O)[C@H](CC(N)=O)NC(=O)[C@H](CC(=O)O)NC(=O)[C@@H]2CCCN2C1=O` (H-DCLGFMRKCIPDNDKCCRPNLVCSRTHKWCK[1Nal]VF-NH2; disulfide 2-17, 9-23, 16-30): the IC50 in assay [1] amounted to 3.5 µM; in assay [2], 1 µM; in assay [3] it was 0.009 µM.
On to `CC[C@H](C)[C@@H]1NC(=O)[C@@H]2CSSC[C@@H]3NC(=O)[C@H](C(C)C)NC(=O)[C@H](CC(C)C)NC(=O)[C@H](CC(N)=O)NC(=O)[C@@H]4CCCN4C(=O)[C@H](CCCNC(=N)N)NC(=O)[C@H](CSSC[C@H](NC(=O)[C@@H](N)CC(=O)O)C(=O)N[C@@H](CC(C)C)C(=O)NCC(=O)N[C@@H](Cc4ccccc4)C(=O)N[C@@H](CCSC)C(=O)N[C@@H](CCCNC(=N)N)C(=O)N[C@@H](CCCCN)C(=O)N2)NC(=O)[C@H](CSSC[C@@H](C(=O)N[C@@H](CCCCN)C(=O)N[C@@H](Cc2ccc(O)cc2)C(=O)N[C@H](C(=O)N[C@@H](Cc2ccccc2)C(N)=O)C(C)C)NC(=O)[C@H](Cc2cccc4ccccc24)NC(=O)[C@H](CCCCN)NC(=O)[C@H](Cc2cnc[nH]2)NC(=O)[C@H]([C@@H](C)O)NC(=O)[C@H](CCCNC(=N)N)NC(=O)[C@H](CO)NC3=O)NC(=O)[C@H](CCCCN)NC(=O)[C@H](CC(=O)O)NC(=O)[C@H](CC(N)=O)NC(=O)[C@H](CC(=O)O)NC(=O)[C@@H]2CCCN2C1=O` (H-DCLGFMRKCIPDNDKCCRPNLVCSRTHK[1Nal]CKYVF-NH2; disulfide 2-17, 9-23, 16-30), for which the half-inhibitory concentration (IC50) is over 5 µM in assay [1] and over 10 µM in assay [2].
Consider `CC[C@H](C)[C@@H]1NC(=O)[C@@H]2CSSC[C@@H]3NC(=O)[C@H](C(C)C)NC(=O)[C@H](CC(C)C)NC(=O)[C@H](CC(N)=O)NC(=O)[C@@H]4CCCN4C(=O)[C@H](CCCNC(=N)N)NC(=O)[C@H](CSSC[C@H](NC(=O)[C@@H](N)CC(=O)O)C(=O)N[C@@H](CC(C)C)C(=O)NCC(=O)N[C@@H](Cc4ccccc4)C(=O)N[C@@H](CCSC)C(=O)N[C@@H](CCCNC(=N)N)C(=O)N[C@@H](CCCCN)C(=O)N2)NC(=O)[C@H](CSSC[C@@H](C(=O)N[C@@H](CCCCN)C(=O)N[C@@H](Cc2ccc(O)cc2)C(=O)N[C@H](C(=O)N[C@@H](Cc2ccccc2)C(N)=O)C(C)C)NC(=O)[C@H](Cc2c[nH]c4ccccc24)NC(=O)[C@H](CCC(N)=O)NC(=O)[C@H](Cc2cnc[nH]2)NC(=O)[C@H]([C@@H](C)O)NC(=O)[C@H](CCCNC(=N)N)NC(=O)[C@H](CO)NC3=O)NC(=O)[C@H](CCCCN)NC(=O)[C@H](CC(=O)O)NC(=O)[C@H](CC(N)=O)NC(=O)[C@H](CC(=O)O)NC(=O)[C@@H]2CCCN2C1=O` (H-DCLGFMRKCIPDNDKCCRPNLVCSRTHQWCKYVF-NH2; disulfide 2-17, 9-23, 16-30), for which the IC50 in assay [2] is over 10 µM; in assay [3] it was 0.2 µM.
Consider `CC[C@H](C)[C@@H]1NC(=O)[C@@H]2CSSC[C@@H]3NC(=O)[C@H](C(C)C)NC(=O)[C@H](CC(C)C)NC(=O)[C@H](CC(N)=O)NC(=O)[C@@H]4CCCN4C(=O)[C@H](CCCCN(C)C)NC(=O)[C@H](CSSC[C@H](NC(=O)[C@@H](N)CC(=O)O)C(=O)N[C@@H](CC(C)C)C(=O)NCC(=O)N[C@@H](Cc4ccccc4)C(=O)N[C@@H](CCSC)C(=O)N[C@@H](CCCNC(=N)N)C(=O)N[C@@H](CCCCN)C(=O)N2)NC(=O)[C@H](CSSC[C@@H](C(=O)N[C@@H](CCCCN)C(=O)N[C@@H](Cc2ccc(O)cc2)C(=O)N[C@H](C(=O)N[C@@H](Cc2ccccc2)C(N)=O)C(C)C)NC(=O)[C@H](Cc2c[nH]c4ccccc24)NC(=O)[C@H](CCCCN)NC(=O)[C@H](Cc2cnc[nH]2)NC(=O)[C@H]([C@@H](C)O)NC(=O)[C@H](CCCNC(=N)N)NC(=O)[C@H](CO)NC3=O)NC(=O)[C@H](CCCCN)NC(=O)[C@H](CC(=O)O)NC(=O)[C@H](CC(N)=O)NC(=O)[C@H](CC(=O)O)NC(=O)[C@@H]2CCCN2C1=O` (H-DCLGFMRKCIPDNDKCC[Lys(Me2)]PNLVCSRTHKWCKYVF-NH2; disulfide 2-17, 9-23, 16-30), for which the concentration for half-maximal inhibition (IC50) in assay [1] was over 5 µM; in assay [2] it was over 10 µM.
As to `CC[C@H](C)[C@@H]1NC(=O)[C@@H]2CSSC[C@@H]3NC(=O)[C@H](C(C)C)NC(=O)[C@H](CC(C)C)NC(=O)[C@H](CC(N)=O)NC(=O)[C@@H]4CCCN4C(=O)[C@H](CCCNC(=N)N)NC(=O)[C@H](CSSC[C@H](NC(=O)[C@@H](N)CC(=O)O)C(=O)N[C@@H](CC(C)C)C(=O)NCC(=O)N[C@@H](Cc4ccccc4)C(=O)N[C@@H](CCSC)C(=O)N[C@@H](CCCNC(=N)N)C(=O)N[C@@H](CCCCN)C(=O)N2)NC(=O)[C@H](CSSC[C@@H](C(=O)N[C@@H](CCCCN)C(=O)N[C@@H](Cc2ccc(O)cc2)C(=O)N[C@H](C(=O)N[C@@H](Cc2ccccc2)C(N)=O)C(C)C)NC(=O)[C@H](Cc2c[nH]c4ccccc24)NC(=O)[C@H](CCCCN)NC(=O)[C@H](Cc2c[nH]cn2)NC(=O)[C@H]([C@@H](C)O)NC(=O)[C@H](CCCNC(=N)N)NC(=O)[C@H](CO)NC3=O)NC(=O)[C@H](CCCCN)NC(=O)[C@H](CC(=O)O)NC(=O)[C@H](Cc2cccc3ccccc23)NC(=O)[C@H](CC(=O)O)NC(=O)[C@@H]2CCCN2C1=O` (H-DCLGFMRKCIPD[1Nal]DKCCRPNLVCSRTHKWCKYVF-NH2; disulfide 2-17, 9-23, 16-30), the figures for the 50% inhibitory concentration (IC50) in assay [1], in assay [2] and in assay [3] were over 5 µM, 7.8 µM and 0.13 µM, respectively.
Turning to `CC[C@H](C)[C@@H]1NC(=O)[C@@H]2CSSC[C@@H]3NC(=O)[C@H](C(C)C)NC(=O)[C@H](CC(C)C)NC(=O)[C@H](CC(N)=O)NC(=O)[C@@H]4CCCN4C(=O)[C@H](CCCNC(=N)N)NC(=O)[C@H](CSSC[C@H](NC(=O)[C@@H](N)CC(=O)O)C(=O)N[C@@H](CC(C)C)C(=O)NCC(=O)N[C@@H](Cc4ccccc4)C(=O)N[C@@H](CCSC)C(=O)N[C@@H](CCCNC(=N)N)C(=O)N[C@@H](CCCCN)C(=O)N2)NC(=O)[C@H](CSSC[C@@H](C(=O)N[C@@H](CCCCN)C(=O)N[C@@H](Cc2ccc(O)cc2)C(=O)N[C@H](C(=O)N[C@@H](Cc2ccccc2)C(=O)O)C(C)C)NC(=O)[C@H](Cc2c[nH]c4ccccc24)NC(=O)[C@H](CCCCN)NC(=O)[C@H](Cc2cnc[nH]2)NC(=O)[C@H]([C@@H](C)O)NC(=O)[C@H](CCCNC(=N)N)NC(=O)[C@H](CO)NC3=O)NC(=O)[C@H](CCCCN)NC(=O)[C@H](CC(=O)O)NC(=O)[C@H](CC(N)=O)NC(=O)[C@H](CC(=O)O)NC(=O)[C@@H]2CCCN2C1=O` (stereo in doubt), the half-inhibitory concentration (IC50) in assay [1] is over 5 µM; in assay [2] it was over 10 µM.

As usually defined, the IC50 is the point on the concentration scale where inhibition reaches its midpoint.
